Bioassay records: PubChem BioAssay, several laboratories
Sampled rows, rich in hits. Any-hit rate of the full collection: about 1.9%.
CASP6 VEID inh: caspase-6 (human) enzyme inhibition | actives 0.53% (n = 350,000) | AID 686996 | P55212 | inhibition, % at 12.5 µM | purified caspase-6, Z-VEID-R110 cleavage fluorescence;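 active = mean inhibition across replicates at least about 35%, with every replicate also reaching that limit, limit read from the data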;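 also: 0% = median of neutral control wells and 100% = no fluorescence left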
Target sequence (P55212 24-179 limits assumed): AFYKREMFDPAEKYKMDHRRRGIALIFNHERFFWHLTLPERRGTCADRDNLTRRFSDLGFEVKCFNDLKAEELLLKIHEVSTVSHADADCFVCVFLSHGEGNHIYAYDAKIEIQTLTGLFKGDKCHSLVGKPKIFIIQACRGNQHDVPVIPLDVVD
Target sequence (P55212 194-293 limits assumed): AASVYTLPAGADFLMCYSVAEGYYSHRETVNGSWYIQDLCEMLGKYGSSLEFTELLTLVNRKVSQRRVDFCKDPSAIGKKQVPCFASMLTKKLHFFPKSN
NSD2 inh: blocks human histone methyltransferase NSD2; actives 0.54% (n = 310,000); NSD2 peptide methylation, AlphaScreen, 120 min; O96028; inhibition, % at 12.5 µM; AID 743445; in the data active = inhibition above about 50%
MBD2 DNA inh: MBD2-methylated oligo binding inhibition | AID 686964 | TR-FRET, MBD2 binding to methylated oligonucleotide | Q9UBB5 | actives 0.31% (n = 370,000) | inhibition, % at 4.4 µM; in the data active = inhibition above about 13%
LEDGF integ inh: blocks HIV-1 LEDGF/p75-dependent DNA integration | TR-FRET IN-LEDGF/p75 DNA integration, Eu/Cy5 | inhibition, % at 3.7 µM | actives 0.64% (n = 370,000) | AID 743269;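 active = inhibition above the screen-wide mean plus 3 SD, cut at about 13% in these data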;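 also: signal is the Cy5 over europium emission ratio at 671 and 618 nm; 0% = plate median of compound wells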
TDP2 inh: blocks human TDP2 phosphodiesterase activity; O95551; recombinant TDP2, T5PNP hydrolysis, p-nitrophenol absorbance 415 nm; inhibition, % at 12.8 µM; actives 0.34% (n = 370,000); AID 720702;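 active = inhibition above the mean of all tested compounds plus 3 SD, set per campaign, cut at about 25% in these data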;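 also: 0% = DMSO with enzyme and 100% = buffer with substrate but no TDP2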
Target sequence (O95551 whole entry, looked up): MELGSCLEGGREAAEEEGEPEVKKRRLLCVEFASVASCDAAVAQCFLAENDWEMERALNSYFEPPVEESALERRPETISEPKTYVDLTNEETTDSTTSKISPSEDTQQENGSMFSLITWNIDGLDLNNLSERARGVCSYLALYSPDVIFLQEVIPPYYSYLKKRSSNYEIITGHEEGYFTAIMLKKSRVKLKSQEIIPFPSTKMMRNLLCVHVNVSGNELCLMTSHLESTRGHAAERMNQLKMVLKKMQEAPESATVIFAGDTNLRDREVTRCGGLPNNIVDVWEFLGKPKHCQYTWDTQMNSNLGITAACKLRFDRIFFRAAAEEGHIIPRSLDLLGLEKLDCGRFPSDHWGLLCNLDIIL
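Incubation: 2 h at 37 °C; Test system: recombinant human TDP2; Quantity: enzyme 120 nM; Read-out basis: percent inhibition; Medium: 50 mM Tris-HCl pH 7.5 with Mg2+, KCl, DTT, BSA; Repeats: single replicate; Compound: 12.8 µM single point, 1% DMSO; Signal: epi absorbance; Reagent: 5 mM T5PNP chromogenic substrate; Benchmarks: no-enzyme high, DMSO-plus-enzyme low.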
UHRF1 MBD2 ctr: human UHRF1 methylated DNA binding inhibitors; Q96T88; actives 0.75% (n = 370,000); UHRF1 binding to methylated oligo, TR-FRET; inhibition, % at 4.4 µM; in the data active = inhibition above about 21%;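 also: UHRF1 SRA domain binding a hemimethylated CpG hairpin DNA probe; 0% = median of test compound wells and 100% = reference inhibitor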
Active calls of the source: *; . = no result given.

SMILES	CASP6 VEID inh	NSD2 inh	MBD2 DNA inh	LEDGF integ inh	TDP2 inh	UHRF1 MBD2 ctr
CC1=NN(c2ccccc2)C(=O)/C1=C/c1ccc[nH]1	.	36.3	-2.6	-1.2	-2.0	-7.5
CCN1CCN(C2=C(NS(=O)(=O)c3ccc(NC(C)=O)cc3)C(=O)c3ccccc3C2=O)CC1	47.7*	26.5	-15.6	1.4	20.3	-8.0
CC(NC(=O)Cc1ccccc1)c1ccccc1 (stereo not drawn)	-2.5	-2.9	-4.8	1.7	-9.2	-2.0
Cc1cc(-c2nc(-c3ccc(C(C)(C)C)cc3)no2)no1	-0.2	-0.5	-2.4	2.2	6.8	0.1
COc1ccccc1CNC(=O)c1ccc(CS(=O)(=O)c2ccccc2C)o1	-2.1	-2.6	-5.2	-2.8	1.6	8.7
O=C(NC1C(=O)NNC1c1ccccc1)c1ccccc1 (stereo not drawn)	.	-1.5	-6.2	3.6	15.0	-2.1
C[C@H](O)C#Cc1ccc2c(c1)O[C@H](CN(C)C)[C@H](C)CN([C@H](C)CO)S2(=O)=O	-2.9	.	.	.	.	.
Cc1cc(NS(=O)(=O)c2ccc(NC(=O)CSc3nc4ncc(Br)cc4[nH]3)cc2)nc(C)n1	4.6	2.9	2.6	-6.0	-3.2	39.1*
COc1ccccc1NC(=O)c1ccccc1S(=O)(=O)c1ccc([N+](=O)[O-])cc1	39.9*	3.2	-2.6	-0.8	-17.2	1.4
CCOc1cc2c(cc1OC)C(c1cccc([N+](=O)[O-])c1)NCC2 (stereo not drawn)	42.3*	-24.2	1.4	-0.2	-0.5	2.5
CCOC(=O)CN1C(=O)N2C[C@H]3CON(C)[C@H]3C[C@H]2c2ccccc21	-1.7	.	-4.0	5.8	-0.3	46.7*
C[C@@H]1CN([C@@H](C)CO)C(=O)c2cc(NS(=O)(=O)c3cn(C)cn3)ccc2O[C@@H]1CN(C)CC1CC1	-7.7	.	.	.	.	.
CC(=O)c1cc(C#N)c(N2CCOCC2)nc1C	-0.5	0.2	0.3	-2.5	1.0	34.1*
Cc1ccc(N2CCN(/N=C/c3c(C)nn(-c4ccccc4)c3Cl)CC2)cc1	45.0*	1.0	0.8	-4.5	0.8	3.6
CC1=C(C(=O)N(C)C)CC(CC(=O)NCCc2ccccn2)C(=O)N1Cc1ccc(C(C)(C)C)cc1 (stereo not drawn)	-0.3	.	5.0	-0.9	-6.6	20.9*
COC(=O)c1ccc2nc(-c3ccco3)c(Cc3ccccc3)n2c1	13.8	.	1.2	8.5	1.6	21.6*
COc1ccccc1NC(=O)N1CCN(CCc2ccccc2)CC1	-0.6	25.6	-2.9	-1.5	-5.9	0.3
CCc1nnc(NC(=O)CSc2sc3c(O)cc(=O)[nH]c3c2C#N)s1	64.5*	.	13.2*	12.5	24.7*	35.3*
Cc1cc(Cl)ccc1OCCCC(=O)N1CCCCC1	.	-3.1	4.8	-0.8	-1.8	-0.6
NNC(=O)CC1=NNC(=O)C1	40.0*	0.7	1.8	1.6	-6.1	-1.9
Cc1ccc(CCNS(=O)(=O)c2c(C)nc3sccn3c2=O)cc1	-0.5	.	4.8	8.7	-8.8	23.3*
Cc1cc(C)c(NS(=O)(=O)c2ccc3c(c2)oc(=O)n3C)c(C)c1	7.3	0.4	-0.9	-0.8	-0.6	39.4*
COc1ccc(OC)c(CNc2c(C=O)c(=O)[nH]c3ccccc23)c1	3.4	0.4	-2.6	1.4	4.2	43.2*
COc1cc(NC(=O)COc2ccccc2[N+](=O)[O-])ccc1NC(=O)c1ccco1	-3.7	1.0	6.2	-2.2	16.5	-0.8
COc1ccc(/C=C/C(=O)Nc2ccc(NC(C)=O)cc2)cc1S(=O)(=O)N1CCOCC1	-3.1	-0.5	-0.3	-3.2	-4.2	32.2*
SMILES	CASP6 VEID inh	NSD2 inh	MBD2 DNA inh	LEDGF integ inh	TDP2 inh	UHRF1 MBD2 ctr
COc1ccccc1N(Cc1ccccc1)S(=O)(=O)c1cccc(C(=O)Nc2ccccn2)c1	39.4*	0.8	-5.2	-2.7	5.3	-0.5
O=C(O)c1cc(S(=O)(=O)Nc2ccc3cn[nH]c3c2)ccc1O	60.2*	3.4	0.5	1.8	9.5	6.3
C[C@H]1CN([C@@H](C)CO)C(=O)c2cc(NC(=O)Nc3ccccc3)ccc2O[C@H]1CN(C)Cc1ccc(C(=O)O)cc1	-1.1	.	.	.	.	.
CCc1cc(Cn2nc(-c3ccccc3)cc2C(=O)O)on1	0.6	.	2.7	1.2	-5.7	79.6*
CC(C)c1ccc(CN2CC(C(=O)Nc3ccccc3)CC2=O)cc1 (stereo not drawn)	1.4	0.7	-1.4	0.4	-5.2	27.4*
CO[C@@H]1CC[C@H]2CCOc3c(C#N)cccc3C(=O)N(C)C[C@@H](C)C(=O)N(C)C[C@@H]1O2	-1.3	.	.	.	.	.
O=C(OC1CC2CC1[C@H]1CCCCN1C2=O)N1CCN(c2ccccc2)CC1 (stereo partly drawn)	0.0	.	-1.4	-0.6	4.5	-0.4
O=C(O)[C@@H]1[C@@H](CO)[C@@H]2Cn3c(ccc(C4=CCCCC4)c3=O)[C@@H]2N1C(=O)Cc1cccnc1	-1.0	.	.	.	.	.
CC(=O)Nc1ccc(S(=O)(=O)NC2=C(N3CCN(C)CC3)C(=O)c3ccccc3C2=O)cc1	44.0*	28.7	-13.7	4.6	23.6	-10.8
Cc1nc2cc(C(=O)N3c4ccccc4CC3C)ccc2s1 (stereo not drawn)	-0.3	-1.2	6.2	-0.6	5.1	21.8*
O=C1c2ccccc2C(=O)c2c(O)c(O)cc(O)c21	40.9*	.	-0.5	0.8	8.5	5.0
CCNC(=S)N/N=C(\C)c1cccc(C(F)(F)F)c1	0.3	-3.4	-5.9	5.4	9.3	36.2*
O=C(C1CCN(c2ccc(N3CCOCC3)nn2)CC1)N1CCc2ccccc2C1	55.9*	4.4	-3.1	1.1	-5.2	1.4
C[C@H]1CN([C@@H](C)CO)S(=O)(=O)c2ccc(C#CC3CC3)cc2O[C@@H]1CN(C)C(=O)C1CCC1	-0.6	.	.	.	.	.
Oc1ccccc1C=NN=C1c2ccccc2-c2ccccc21	-1.3	-5.4	-1.1	-3.2	10.2	-0.5
COCCN1C(=O)COc2ccccc2C1C(=O)Nc1c(C)cccc1C (stereo not drawn)	2.2	.	6.2	-0.4	11.1	21.2*
O=c1nc2s/c(=C\c3ccc(-c4ccccc4[N+](=O)[O-])o3)c(=O)n2nc1-c1ccccc1	39.0*	5.5	-2.3	0.8	3.4	-12.2
Cc1ccc(S(=O)(=O)Nc2ccc3c(c2)C(=O)N([C@@H](C)CO)C[C@@H](C)[C@H](CN(C)C(=O)Nc2c(C)noc2C)OCCCC[C@H](C)O3)cc1	-1.2	.	.	.	.	.
Cc1nc2cc(NC(=O)N3CCN(c4ccccn4)CC3)ccc2o1	.	-0.9	0.1	1.4	1.3	-6.5
COc1cccc(C(=O)OCC(=O)NC23CC4CC(CC(C4)C2)C3)c1	-1.5	-2.7	2.6	2.2	-8.9	-2.0
O=C(Nc1ccc(Br)cc1)c1ccco1	0.0	-1.2	6.3	-0.3	-8.5	18.9
